Measured values of several laboratories.
Protocols differ between the studies behind these lines.
Target: Dual specificity tyrosine-phosphorylation-regulated kinase 2 (DYRK2, Homo sapiens, UniProt Q92630)
Method: competition with immobilised ligand
Sequence (Q92630 1-601, as in one of the studies): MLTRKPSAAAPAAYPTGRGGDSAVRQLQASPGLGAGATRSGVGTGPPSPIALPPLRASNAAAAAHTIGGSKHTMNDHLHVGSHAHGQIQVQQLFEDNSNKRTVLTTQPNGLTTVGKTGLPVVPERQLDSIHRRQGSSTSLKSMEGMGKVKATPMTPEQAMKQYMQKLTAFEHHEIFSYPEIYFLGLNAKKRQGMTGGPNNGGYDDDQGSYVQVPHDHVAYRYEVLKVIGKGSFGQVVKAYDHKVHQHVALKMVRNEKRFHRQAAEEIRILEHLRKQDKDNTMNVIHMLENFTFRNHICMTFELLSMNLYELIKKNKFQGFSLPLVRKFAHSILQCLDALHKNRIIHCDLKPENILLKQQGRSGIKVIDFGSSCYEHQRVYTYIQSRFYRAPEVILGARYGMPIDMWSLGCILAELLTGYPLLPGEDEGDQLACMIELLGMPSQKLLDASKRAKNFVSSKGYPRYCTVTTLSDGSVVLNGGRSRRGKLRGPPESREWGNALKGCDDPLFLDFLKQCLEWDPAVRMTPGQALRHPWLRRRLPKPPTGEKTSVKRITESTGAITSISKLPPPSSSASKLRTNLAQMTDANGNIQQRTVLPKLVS

observed | concentration | remaining binding [%] | SMILES
binding | 1 µM | 8.3 | O=C(NCC1CCOCC1)c1n[nH]cc1NC(=O)c1c(F)cccc1F
binding | 1 µM | 100 | Nc1ncc2c(n1)-c1c([nH]c3ccc(C#CC4CC4)cc13)CCCC2
binding | 1 µM | 3.8 | O=C(c1ccc(Nc2ncc(Cl)c(-c3ccc(Cl)s3)n2)cc1)N1CCC(N2CCCC2)CC1
binding | 1 µM | 77 | CN(CCCC(F)(F)F)c1nccc(-c2cnn3ncccc23)n1
cell-free assay | 5 µM | 85 | COc1ncc2cc3ccccc3nc2c1C#N
cell-free assay | 1 µM | 93 | C[C@@]1(Cc2ccc(C#N)cc2)C(=O)N(c2cc(Cl)cc(Cl)c2)c2ncc(C(=O)NC3(c4nc(C5CCC5)no4)CC3)n21
binding | 1 µM | 86 | CNC(=O)[C@@H]1CC[C@@H](n2c(-c3ccc4cnccc4c3)nc3ccc(C(=O)NCc4cccc(C(N)=O)c4)cc32)C1
cell-free assay | 1 µM | 74 | CCCOc1ccc([C@H]2[C@H](C(=O)O)[C@@H](c3ccc4c(c3)OCO4)CN2CC(=O)Nc2c(CC)cccc2CC)cc1
binding | 1 µM | 3.9 | O=C(c1ccc(Nc2nccc(-c3cc4ccccc4s3)n2)cc1)N1CCC(N2CCCC2)CC1
cell-free assay | 5 µM | 5 | FC(F)(F)Oc1cccc(-c2cnc3ccc(-c4ccncc4)nn23)c1
cell-free assay | 1 µM | 84 | O=C(Nc1ccc(Oc2ccc(F)cc2)cc1)N1CCc2ncccc2[C@H]1c1ccc(F)cc1
binding | 0.1 µM | 79 | C[C@@H](c1ccc(-n2cnc3c(N)ncnc32)cc1)N1CCc2nn(C)c(Cc3ccccc3)c2C1=O
cell-free assay | 1 µM | 94 | COc1cc(-c2cn(C3CCc4ccccc4N(CC(F)(F)F)C3=O)nn2)ccc1-n1ccc(C)n1 (centres unmarked)
binding | 1 µM | 3.1 | O=C(c1ccc(Nc2ncc(Cl)c(-c3cc4ccccc4s3)n2)cc1)N1CCC(N2CCCC2)CC1
